Test results: paper PMC3362663 (Bioorganic & medicinal chemistry letters, 2012)
pIC50: −log10 of the molar value.

Experiments:
[1] = biological target: T1, Epac2 (Mus musculus, UniProt Q9EQZ6); assay: 8-NBD-cAMP competition binding to Epac2, dose-dependent titration
T1 sequence (Q9EQZ6 1-993 isoform Q9EQZ6-3): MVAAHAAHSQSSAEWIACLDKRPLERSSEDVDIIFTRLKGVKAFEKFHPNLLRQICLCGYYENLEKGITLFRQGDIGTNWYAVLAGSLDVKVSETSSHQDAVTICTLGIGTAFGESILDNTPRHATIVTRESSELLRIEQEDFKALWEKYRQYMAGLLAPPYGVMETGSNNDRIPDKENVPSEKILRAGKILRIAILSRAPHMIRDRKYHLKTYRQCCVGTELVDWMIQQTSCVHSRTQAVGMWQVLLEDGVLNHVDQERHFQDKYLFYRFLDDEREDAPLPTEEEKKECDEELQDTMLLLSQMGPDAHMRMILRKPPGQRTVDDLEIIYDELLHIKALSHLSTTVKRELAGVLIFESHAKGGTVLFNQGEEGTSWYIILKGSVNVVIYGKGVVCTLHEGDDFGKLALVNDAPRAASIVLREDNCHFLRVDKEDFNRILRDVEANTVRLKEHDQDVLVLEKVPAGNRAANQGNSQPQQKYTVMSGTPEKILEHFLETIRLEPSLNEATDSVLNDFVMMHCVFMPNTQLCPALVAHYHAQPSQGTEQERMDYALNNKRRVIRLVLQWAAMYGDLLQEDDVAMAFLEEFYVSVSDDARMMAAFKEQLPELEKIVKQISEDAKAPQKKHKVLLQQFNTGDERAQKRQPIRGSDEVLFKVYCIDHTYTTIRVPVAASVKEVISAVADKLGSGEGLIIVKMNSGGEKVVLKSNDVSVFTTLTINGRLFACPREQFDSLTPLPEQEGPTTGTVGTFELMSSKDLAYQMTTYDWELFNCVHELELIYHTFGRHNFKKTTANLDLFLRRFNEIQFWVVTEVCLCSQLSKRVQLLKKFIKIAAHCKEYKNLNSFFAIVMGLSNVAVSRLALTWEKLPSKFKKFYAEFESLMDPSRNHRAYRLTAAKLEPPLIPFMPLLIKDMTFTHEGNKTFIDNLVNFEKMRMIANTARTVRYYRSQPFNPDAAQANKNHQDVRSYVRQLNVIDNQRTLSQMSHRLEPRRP

[2] = biological target: T2, Epac1 (Homo sapiens, UniProt O95398); assay: cAMP-mediated Epac1 GEF activity; assay type: biochemical; details: for Inhibition of Epac1 GEF (Rap1-GDP exchange) activity: 25 μM compound in the presence of equal concentration (25 μM) of cAMP
T2 sequence (O95398 1-923): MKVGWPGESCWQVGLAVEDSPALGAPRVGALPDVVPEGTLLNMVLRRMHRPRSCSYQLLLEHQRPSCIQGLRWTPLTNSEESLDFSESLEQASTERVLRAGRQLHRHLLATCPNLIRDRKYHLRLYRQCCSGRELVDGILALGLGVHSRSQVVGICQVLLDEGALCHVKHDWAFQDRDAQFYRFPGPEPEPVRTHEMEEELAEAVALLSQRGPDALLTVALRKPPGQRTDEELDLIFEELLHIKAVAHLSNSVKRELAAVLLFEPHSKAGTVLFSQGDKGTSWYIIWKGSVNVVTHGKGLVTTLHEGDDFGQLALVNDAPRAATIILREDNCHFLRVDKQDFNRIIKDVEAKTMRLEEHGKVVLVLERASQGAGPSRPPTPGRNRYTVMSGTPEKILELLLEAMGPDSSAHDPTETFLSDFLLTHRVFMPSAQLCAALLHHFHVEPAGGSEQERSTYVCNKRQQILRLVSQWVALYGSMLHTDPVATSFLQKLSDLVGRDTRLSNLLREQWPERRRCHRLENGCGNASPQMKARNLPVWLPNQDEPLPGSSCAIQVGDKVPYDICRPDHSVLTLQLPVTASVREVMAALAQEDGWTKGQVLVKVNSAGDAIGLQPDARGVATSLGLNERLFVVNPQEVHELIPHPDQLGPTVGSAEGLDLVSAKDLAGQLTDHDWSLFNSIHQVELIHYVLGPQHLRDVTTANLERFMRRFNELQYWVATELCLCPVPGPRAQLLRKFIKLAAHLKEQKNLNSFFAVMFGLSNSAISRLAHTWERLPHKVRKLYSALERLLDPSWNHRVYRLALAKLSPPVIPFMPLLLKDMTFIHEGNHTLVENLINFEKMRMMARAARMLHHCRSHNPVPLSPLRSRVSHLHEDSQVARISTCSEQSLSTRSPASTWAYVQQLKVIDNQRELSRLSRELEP

[3] = biological target: T1, Epac2; assay: cAMP-mediated Epac2 GEF activity, purified recombinant full-length protein; assay type: biochemical; details: for Inhibition of Epac2 GEF activity: 25 μM compound in the presence of equal concentration (25 μM) of cAMP
[4] = system: type I PKA holoenzyme; assay: Counter-screen: type I PKA holoenzyme activity; assay type: biochemical; details: 25 μM compound, 100 μM cAMP
[5] = system: type II PKA holoenzyme; assay: Counter-screen: type II PKA holoenzyme activity; assay type: biochemical; details: 25 μM compound, 100 μM cAMP
[6] = system: HEK293/Epac1 cells; assay: Epac1-mediated Akt/PKB phosphorylation; assay type: cell-based; details: 10 μM, 5 min pretreatment before 10 μM 007-AM
In short: (§1)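 HEK293 cells ectopically expressing Epac1 or Epac2 were pretreated, or not, with 10 μM test compound and then stimulated with 10 μM 007-AM. Cell lysates were analysed by Western blot with anti-phospho-Ser473 and anti-phospho-Thr308 PKB antibodies.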

[7] = system: HEK293/Epac2 cells; assay: Epac2-mediated Akt/PKB phosphorylation; assay type: cell-based; details: 10 μM, 5 min pretreatment before 10 μM 007-AM
In short: as §1

[8] = 25 μM in the presence of equal molar concentration of cAMP, unpublished data

## N#Cc1c(C2CCCCC2)nc(SCC(=O)Nc2ccccc2)[nH]c1=O [11a]
[1]
  pIC50: < 3.52

## N#Cc1c(C2CCCCC2)nc(Nc2ccc(Cl)cc2)[nH]c1=O [8b]
[1]
  pIC50: < 3.52

## Cc1ccc(C)c(CSc2nc(C3CC3)c(C#N)c(=O)[nH]2)c1 [6g, 4-Cyclopropyl-2-(2,5-dimethylbenzylsulfanyl)-6-oxo-1,6-dihydro-pyrimidine-5-carbonitrile]
[2]
  Inhibition of Epac1 GEF (Rap1-GDP exchange) activity: more Epac2-specific
[3]
  Inhibition of Epac2 GEF activity: inhibit Epac2 GEF activity to basal levels
[4]
  Effect on cAMP-induced type I PKA holoenzyme activation: not to alter
[5]
  Effect on cAMP-induced type II PKA holoenzyme activation: not to alter
[6]
  Block of Epac1-mediated Akt phosphorylation: completely blocked
[7]
  Block of Epac2-mediated Akt phosphorylation: completely blocked

## Cc1ccc(C)c(CSc2nc(C3CCCC3)c(C#N)c(=O)[nH]2)c1 [6h, 4-Cyclopentyl-2-(2,5-dimethyl-benzylsulfanyl)-6-oxo-1,6-dihydro-pyrimidine-5-carbonitrile]
[2]
  Inhibition of Epac1 GEF (Rap1-GDP exchange) activity: inhibit Epac1-mediated Rap1-GDP exchange activity
[3]
  Inhibition of Epac2 GEF activity: inhibit Epac2 GEF activity to basal levels
[4]
  Effect on cAMP-induced type I PKA holoenzyme activation: not to alter
[5]
  Effect on cAMP-induced type II PKA holoenzyme activation: not to alter
[6]
  Block of Epac1-mediated Akt phosphorylation: completely blocked
[7]
  Block of Epac2-mediated Akt phosphorylation: completely blocked

## Cc1ccc(NC(=O)CSc2nc(C3CCCCC3)c(C#N)c(=O)[nH]2)cc1 [11c]
[1]
  pIC50: < 3.52

## N#Cc1c(C2CCCCC2)nc(SCC(=O)O)[nH]c1=O [compound 10]
[1]
  pIC50: < 3.52

## O=S(=O)(NCCNC/C=C/c1ccc(Br)cc1)c1cccc2cnccc12 [H89, reference compound]
[4]
  Effect on cAMP-induced type I PKA holoenzyme activation: blocked the type I or II PKA activities completely
[5]
  Effect on cAMP-induced type II PKA holoenzyme activation: blocked the type I or II PKA activities completely

## Cc1ccc(C)c(CSc2nc(C3CCNCC3)c(C#N)c(=O)[nH]2)c1 [6k]
[1]
  pIC50: < 3.52

## Cc1ccc(C)c(CSc2nc(C3CCCCC3)c(C#N)c(=O)[nH]2)c1 [compound 1]
[2]; [8]
  Inhibition of Epac1 activity: completely inhibiting
[3]; [8]
  Inhibition of Epac2 activity: completely inhibiting

## N#Cc1c(C2CCCCC2)nc(S)[nH]c1=O [5a]
[1]
  pIC50: < 3.52
[1]; RA = IC50, cAMP/IC50, compound
  Relative Potency (RA): <0.16

## Cc1cc(C)c(NC(=O)CSc2nc(C3CCCCC3)c(C#N)c(=O)[nH]2)c(C)c1 [11b]
[1]
  pIC50: < 3.52

## N#Cc1c(C2CCCCC2)nc(Nc2ccccc2)[nH]c1=O [8a]
[1]
  pIC50: < 3.52
